pIC50: −log10 of the molar value. Activity calls are given as the source filed them.
Tests used:
[1] = molecular target: T1, Thromboxane-A synthase (Rattus norvegicus) (UniProt P49430); assay: Tested for antihypertensive activity in spontaneously hypertensive rats at 100 mg/kg peroral dosage for 2 days; A means active; format: functional, organism-based; set-up: dose 100 mg/kg
T1 sequence (whole entry): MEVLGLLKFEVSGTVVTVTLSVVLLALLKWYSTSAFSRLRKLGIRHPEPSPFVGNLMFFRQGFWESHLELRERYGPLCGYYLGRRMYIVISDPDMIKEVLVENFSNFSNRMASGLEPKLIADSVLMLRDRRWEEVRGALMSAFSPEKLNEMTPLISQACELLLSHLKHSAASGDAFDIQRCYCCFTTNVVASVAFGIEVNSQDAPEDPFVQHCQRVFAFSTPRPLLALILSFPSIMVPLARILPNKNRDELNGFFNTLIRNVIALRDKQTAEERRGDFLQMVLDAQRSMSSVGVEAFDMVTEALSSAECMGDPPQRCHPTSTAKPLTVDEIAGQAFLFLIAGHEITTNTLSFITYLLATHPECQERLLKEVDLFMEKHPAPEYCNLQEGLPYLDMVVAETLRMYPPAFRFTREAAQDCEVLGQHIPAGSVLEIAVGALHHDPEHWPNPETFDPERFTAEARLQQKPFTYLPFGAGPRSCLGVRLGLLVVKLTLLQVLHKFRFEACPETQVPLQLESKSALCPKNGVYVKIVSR
In short: (§1)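 Male 16-week-old Okamoto SHR (mean arterial pressure about 170 mmHg) gavaged with compound suspended in 2% preboiled starch (50 mg/mL) at 100 mg/kg or less, with 0.9% NaCl load 25 mL/kg; identical second dose without saline 24 h later. Mean arterial pressure measured 28 h after first dose; one to three rats per compound.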

[2] = molecular target: T2, Thromboxane-A synthase (Rattus norvegicus, UniProt P49430); assay: Tested for inhibition of thromboxane synthetase from spontaneously hypertensive rats
T2 sequence (P49430 whole entry): T1 sequence (whole entry)
In short: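 Washed SHR platelets in oxygenated Krebs phosphate buffer pH 7.4 (4.5-6.0 X 10^4 platelets/µL) incubated with vehicle or drug 10 min at 37 °C; stopped with ice and citric acid. TXB2 measured by direct RIA. Percent inhibition is relative to vehicle controls after background subtraction. IC50 is read from a plot of inhibition vs log concentration.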

[3] = molecular target: T1, Thromboxane-A synthase (Rattus norvegicus); assay: Tested for antihypertensive activity in spontaneously hypertensive rats at 100 mg/kg peroral dosage for 2 days; I is inactive; format: functional, organism-based; set-up: dose 100 mg/kg; in short: as §1

Compound | Activity [1] | pIC50 [2] | Activity [3]
O=c1[nH]c2cc(Cl)ccc2c(=O)n1CCCn1ccnc1 | – | 6.74 | inactive
O=c1[nH]c2c(Cl)cccc2c(=O)n1CCCCCCn1ccnc1 | Active | – | –
CC(CCn1c(=O)[nH]c2ccccc2c1=O)n1ccnc1 (configuration not stated) | Active | 6.15 | –
Nc1cc(Cl)ccc1C(=O)NCCCCn1ccnc1 | Active | – | –
O=c1[nH]c2ccccc2c(=O)n1CCCn1ccnc1 | – | 6.22 | inactive
Nc1ccc(Cl)cc1C(=O)NCCCCn1ccnc1 | – | – | inactive
CCc1nc2ccc(Cl)cc2c(=O)n1CCCCn1ccnc1 | Active | – | –
O=c1[nH]c2ccc(Cl)cc2c(=O)n1CCCn1ccnc1 | – | – | inactive
Nc1ccc(Cl)cc1C(=O)NCCCn1ccnc1 | Active | – | –
O=c1[nH]c2ccc(Cl)cc2c(=O)n1CCCCCCn1ccnc1 | Active | 8.40 | –
Cc1nc2ccc(Cl)cc2c(=O)n1CCCCn1ccnc1 | Active | – | –
Nc1ccc(Br)cc1C(=O)NCCCCn1ccnc1 | Active | – | –
O=c1[nH]c2ccc(Cl)cc2c(=O)n1CCCCCCCn1ccnc1 | Active | 8.70 | –
CC(Cn1ccnc1)Cn1c(=O)[nH]c2c(C(F)(F)F)cccc2c1=O (configuration not stated) | Active | 6.40 | –
O=c1c2cc(Cl)ccc2nnn1CCCCCn1ccnc1 | Active | – | –
O=c1c2ccc(Cl)cc2nnn1CCCCn1ccnc1 | Active | – | –
CC(CCn1c(=O)[nH]c2ccc(Cl)cc2c1=O)n1ccnc1 (configuration not stated) | Active | 6.82 | –
Cc1ccc2ncn(CCCCn3ccnc3)c(=O)c2c1 | Active | 6.46 | –
O=c1c2cc(Cl)ccc2nnn1CCCn1ccnc1 | – | – | inactive
CC(Cn1ccnc1)Cn1c(=O)[nH]c2ccc(Cl)cc2c1=O (configuration not stated) [listing 2 of 3 here] | – | 8.00 | –

Compound | Activity [1] | pIC50 [2] | Activity [3]
O=c1c2ccccc2ncn1CCCCCCn1ccnc1 | Active | – | –
O=c1c2ccccc2nnn1CCCn1ccnc1 | Active | 5.82 | –
O=c1[nH]c2cc(Cl)ccc2c(=O)n1CCCCCCn1ccnc1 | Active | 6.70 | –
Cc1ccc(N)c(C(=O)NCC(C)Cn2ccnc2)c1 (configuration not stated) | – | 5.89 | inactive
CC(Cn1ccnc1)Cn1c(=O)[nH]c2ccc(Cl)cc2c1=O (configuration not stated) [listing 3 of 3 here] | – | 8.10 | –
O=c1[nH]c2c(C(F)(F)F)cccc2c(=O)n1CCCCCn1ccnc1 | Active | 8.00 | –
CC(CCn1c(=O)[nH]c2cc(Cl)ccc2c1=O)n1ccnc1 (configuration not stated) | – | – | inactive
Nc1ccc(Cl)cc1C(=O)NCCCCCCCn1ccnc1 | – | – | inactive
O=c1[nH]c2ccc(Br)cc2c(=O)n1CCCCn1ccnc1 | Active | 6.10 | –
CC(Cn1ccnc1)Cn1nnc2ccc(Cl)cc2c1=O (configuration not stated) | – | 6.05 | inactive
O=c1c2cc(Cl)ccc2nnn1CCCCCCn1ccnc1 | Active | – | –
Cc1ccc2[nH]c(=O)n(CC(C)Cn3ccnc3)c(=O)c2c1 (configuration not stated) | – | 8.52 | inactive
Nc1ccc(Cl)cc1C(=O)NCCCCCn1ccnc1 | Active | – | –
O=c1[nH]c2c(Cl)cccc2c(=O)n1CCCCCn1ccnc1 | Active | 7.40 | –
O=c1c2cc(Cl)ccc2nnn1CCCCn1ccnc1 | Active | 6.62 | –
O=c1[nH]c2ccc(Cl)cc2c(=O)n1CCCCn1ccnc1 [listing 3 of 3 here] | Active | – | –
O=c1[nH]c2ccc(Br)cc2c(=O)n1CCCn1ccnc1 | – | 7.00 | inactive
CC(Cn1ccnc1)Cn1c(=O)[nH]c2cc(Cl)ccc2c1=O (configuration not stated) [listing 2 of 2 here] | – | 8.52 | –
Cc1ccc2nnn(CCCCCn3ccnc3)c(=O)c2c1 | Active | – | –

Continued, values first:

Activity [1] | pIC50 [2] | Activity [3] | Compound
Active | – | – | CC(Cn1ccnc1)Cn1cnc2ccccc2c1=O (configuration not stated)
– | 5.77 | inactive | CC(Cn1ccnc1)Cn1nnc2ccc(Br)cc2c1=O (configuration not stated)
Active | 7.30 | – | O=c1c2ccccc2nnn1CCCCCCn1ccnc1
Active | 6.09 | – | O=c1[nH]c2cc(Cl)ccc2c(=O)n1CCCCCn1ccnc1
Active | 7.92 | – | O=c1[nH]c2ccc(Cl)cc2c(=O)n1CCCCCn1ccnc1
Active | 6.30 | – | CC(CCNC(=O)c1cc(Cl)ccc1N)n1ccnc1 (configuration not stated)
– | 8.15 | inactive | O=c1[nH]c2ccc(Cl)cc2c(=O)n1CCCCCCCCCCn1ccnc1
– | – | inactive | O=c1c2ccc(Cl)cc2ncn1CCCCn1ccnc1
Active | – | – | O=c1c2cc(Cl)ccc2ncn1CCCCCCn1ccnc1
Active | – | – | O=c1c2cc(Cl)ccc2nnn1CCCCCCCCn1ccnc1
– | 6.47 | inactive | Cc1ccc(N)c(C(=O)NCCCCn2ccnc2)c1
Active | 7.52 | – | O=c1[nH]c2c(Cl)cccc2c(=O)n1CCCCn1ccnc1
– | – | inactive | Nc1ccccc1C(=O)NCCCn1ccnc1
– | – | inactive | CC(Cn1ccnc1)Cn1c(=O)[nH]c2ccc(Cl)cc2c1=O (configuration not stated) [listing 1 of 3 here]
Active | – | – | Nc1ccc(Cl)cc1C(=O)NCCCCCCn1ccnc1
– | 5.60 | inactive | CC(CNC(=O)c1ccccc1N)Cn1ccnc1 (configuration not stated)
Active | 7.30 | – | Cc1ccc2[nH]c(=O)n(CCCCn3ccnc3)c(=O)c2c1
Active | 6.30 | – | O=c1c2cc(Cl)ccc2ncn1CCCCn1ccnc1
– | – | inactive | Nc1cc(Cl)ccc1C(=O)NCCCCCn1ccnc1
– | 8.00 | inactive | CC(Cn1ccnc1)Cn1c(=O)[nH]c2c(Cl)cccc2c1=O (configuration not stated)
– | – | inactive | O=c1c2ccccc2nnn1CCCCCn1ccnc1
Active | – | – | O=c1[nH]c2c(C(F)(F)F)cccc2c(=O)n1CCCCCCn1ccnc1
Active | – | – | CC(Cn1ccnc1)Cn1c(=O)[nH]c2cc(Cl)ccc2c1=O (configuration not stated) [listing 1 of 2 here]
Active | 6.77 | – | Cc1ccc(N)c(C(=O)NCCC(C)n2ccnc2)c1 (configuration not stated)
Active | – | – | O=c1c2cc(Br)ccc2nnn1CCCCn1ccnc1
Active | – | – | O=c1[nH]c2ccccc2c(=O)n1CCCCn1ccnc1
Active | 7.52 | – | Cc1ccc2[nH]c(=O)n(CCCCCn3ccnc3)c(=O)c2c1

Activity [1] | pIC50 [2] | Activity [3] | Compound
– | 8.15 | – | O=c1[nH]c2ccc(Cl)cc2c(=O)n1CCCCn1ccnc1 [listing 1 of 3 here]
– | 6.54 | inactive | CC(CNC(=O)c1cc(Br)ccc1N)Cn1ccnc1 (configuration not stated)
Active | 7.15 | – | Cc1ccc2[nH]c(=O)n(CCC(C)n3ccnc3)c(=O)c2c1 (configuration not stated)
– | – | inactive | Nc1ccccc1C(=O)NCCCCn1ccnc1
– | 7.05 | inactive | CC(Cn1ccnc1)Cn1cnc2ccc(Cl)cc2c1=O (configuration not stated)
– | – | inactive | Nc1c(Cl)cccc1C(=O)NCCCCCn1ccnc1
Active | – | – | O=c1c2ccccc2ncn1CCCCCn1ccnc1
Active | 7.30 | – | O=c1[nH]c2c(C(F)(F)F)cccc2c(=O)n1CCCCn1ccnc1
– | – | inactive | O=c1[nH]c2ccc(Cl)cc2c(=O)n1CCCCCCCCn1ccnc1
– | 8.70 | – | O=c1[nH]c2ccc(Cl)cc2c(=O)n1CCCCn1ccnc1 [listing 2 of 3 here]
Active | – | – | Nc1ccc(Cl)cc1C(=O)NCCCCCCCCn1ccnc1
Active | 7.40 | – | O=c1c2cc(Cl)ccc2ncn1CCCCCCCCn1ccnc1
Active | – | – | CC(CNC(=O)c1ccc(Cl)cc1N)Cn1ccnc1 (configuration not stated)
Active | – | – | O=c1c2ccc(Cl)cc2nnn1CCCCCn1ccnc1
Active | 6.00 | – | CC(CCn1c(=O)[nH]c2c(Cl)cccc2c1=O)n1ccnc1 (configuration not stated)
Active | 7.40 | – | O=c1[nH]c2ccccc2c(=O)n1CCCCCCn1ccnc1
Active | 6.46 | – | O=c1[nH]c2ccccc2c(=O)n1CCCCCn1ccnc1
Active | – | – | O=c1c2ccccc2nnn1CCCCn1ccnc1
Active | 5.10 | – | CC(CCn1cnc2ccc(Cl)cc2c1=O)n1ccnc1 (configuration not stated)
Active | 7.05 | – | CC(CNC(=O)c1cc(Cl)ccc1N)Cn1ccnc1 (configuration not stated)
Active | 7.22 | – | Cc1ccc2nnn(CCCCn3ccnc3)c(=O)c2c1
Active | – | – | O=c1c2ccccc2ncn1CCCCn1ccnc1
Active | 8.05 | – | O=c1[nH]c2cc(Cl)ccc2c(=O)n1CCCCn1ccnc1
Active | 7.52 | – | CC(Cn1ccnc1)Cn1c(=O)[nH]c2ccccc2c1=O (configuration not stated)
– | – | inactive | O=c1c2ccccc2ncn1CCCn1ccnc1
– | – | inactive | O=c1c2cc(Cl)ccc2ncn1CCCCCn1ccnc1
